Source: ChEMBL document CHEMBL3351392, “Synthesis, in vitro and in vivo studies, and molecular modeling of N-alkylated dextromethorphan derivatives as non-competitive inhibitors of α3β4 nicotinic acetylcholine receptor” (Bioorg Med Chem, 2014)
The source made the active and inactive calls. The calls are words filed in the database; no cut-off is given here.

Key:
[1] = target: Neuronal acetylcholine receptor; alpha3/beta4 (Rattus norvegicus, UniProt P04757+P12392); assay: Non-competitive inhibition of rat alpha3beta4 nAChR expressed in KX cells assessed as reduction in current by whole-cell patch clamp assay; assay type: cell-based
Sequence of Neuronal acetylcholine receptor; alpha3/beta4 (P04757 whole entry): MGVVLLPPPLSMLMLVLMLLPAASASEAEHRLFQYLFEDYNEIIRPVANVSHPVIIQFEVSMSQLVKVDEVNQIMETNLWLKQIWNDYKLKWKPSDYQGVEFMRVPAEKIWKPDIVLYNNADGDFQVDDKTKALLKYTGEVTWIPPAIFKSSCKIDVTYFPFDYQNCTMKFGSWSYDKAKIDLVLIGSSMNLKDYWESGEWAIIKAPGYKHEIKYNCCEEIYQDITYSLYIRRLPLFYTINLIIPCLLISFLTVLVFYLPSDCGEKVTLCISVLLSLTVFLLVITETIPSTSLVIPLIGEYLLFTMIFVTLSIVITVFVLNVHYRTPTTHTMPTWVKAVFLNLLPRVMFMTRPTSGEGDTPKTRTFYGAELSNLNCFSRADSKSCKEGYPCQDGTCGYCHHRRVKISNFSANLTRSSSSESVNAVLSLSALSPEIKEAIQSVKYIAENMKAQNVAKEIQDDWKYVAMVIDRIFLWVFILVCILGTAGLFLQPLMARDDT
Sequence of Neuronal acetylcholine receptor; alpha3/beta4 (P12392 whole entry): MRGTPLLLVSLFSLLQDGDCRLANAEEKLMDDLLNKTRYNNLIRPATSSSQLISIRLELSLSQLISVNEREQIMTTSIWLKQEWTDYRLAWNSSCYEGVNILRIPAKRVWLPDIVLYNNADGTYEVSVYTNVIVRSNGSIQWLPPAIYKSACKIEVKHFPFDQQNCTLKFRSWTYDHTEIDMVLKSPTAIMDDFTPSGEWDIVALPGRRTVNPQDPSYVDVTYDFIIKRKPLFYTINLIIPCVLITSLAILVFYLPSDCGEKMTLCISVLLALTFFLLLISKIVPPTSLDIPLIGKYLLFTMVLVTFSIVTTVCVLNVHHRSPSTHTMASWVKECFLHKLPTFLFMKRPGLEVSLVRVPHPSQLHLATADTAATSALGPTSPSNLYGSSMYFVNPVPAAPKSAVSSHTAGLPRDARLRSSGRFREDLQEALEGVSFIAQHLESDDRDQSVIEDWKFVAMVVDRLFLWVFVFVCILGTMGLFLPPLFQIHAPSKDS
How it was run: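 KXα3β4R2 cells (rat α3β4) grown in MEM with 10% FBS and 0.7 mg/ml geneticin at 37 °C, 5% CO2, and harvested at 70% confluence. Whole-cell clamp at […] holding potential in HEPES pH 7.4 bath (120 mM NaCl, 3.1 mM KCl, 2 mM CaCl2, 5 mM glucose) at room temperature. Pipette solution: CsCl, ATP, EGTA, pH 7.2. Agents were applied from 0.1 nM upward with 100 µM (S)-nicotine; IC50 taken from current decrease relative to nicotine alone (100%).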

[2] = system: Rattus norvegicus; assay: Toxicity in Wistar rat assessed as inhibition of conditioned place preference at 1/20 to 1/10 LD50, ip in absence of nicotine preconditioning; assay type: organism-based; conditions: in vivo
[3] = system: Rattus norvegicus; assay: Effect on basal locomotor activity in Wistar rat at 1/20 to 1/10 LD50, ip; assay type: ADME, organism-based; conditions: in vivo
[4] = system: Rattus norvegicus; assay: Behavioral effect in Wistar rat assessed as inhibition of nicotine-induced conditioned place preference at 1/20 LD50, ip administered during post-conditioning test phase on day 5 of nicotine treatment; assay type: functional, organism-based
How it was run: (§1)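 Male Wistar rats (250–300 g), on restricted chow and handled for 5 days. A 15-min baseline excluded rats with a side preference. On days 2–4, two 30-min sessions per day: vehicle in the morning, nicotine 0.175 mg/kg ip in the afternoon, each in opposite compartments. On day 5, agent given ip (5 ml/kg) 60 min before nicotine, then tested immediately. Score is post- minus pre-conditioning time in the drug-paired compartment; n = 7–14.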

[5] = system: Rattus norvegicus; assay: Toxicity in Wistar rat assessed as inhibition of conditioned place preference at 10 mg/kg, ip in absence of nicotine preconditioning; assay type: organism-based; design: dose 10 mg/kg, route intraperitoneal; conditions: in vivo
[6] = system: Rattus norvegicus; assay: Behavioral effect in Wistar rat assessed as inhibition of nicotine-induced conditioned place preference at 10 mg/kg, ip administered during post-conditioning test phase on day 5 of nicotine treatment; assay type: functional, organism-based; design: dose 10 mg/kg; how it was run: as §1
[7] = system: Rattus norvegicus; assay: Effect on basal locomotor activity in Wistar rat at 5 mg/kg, ip; assay type: ADME, organism-based; design: dose 5 mg/kg, route intraperitoneal; conditions: in vivo

Row | Structure (SMILES) | IC50 [1] | further results
1 | COc1ccc2c(c1)[C@]13CCCC[C@@H]1[C@H](C2)N(CCC1OCCO1)CC3 | 7.14 µM | Activity [2]: Non-toxic; Activity [3]: Non-toxic
2 | COc1ccc2c(c1)[C@]13CCCC[C@@H]1[C@H](C2)N(CC#N)CC3 | 10.5 µM | inhibition [4]: Active; Activity [2]: Non-toxic; Activity [3]: Non-toxic
3 | COc1ccc2c(c1)[C@]13CCCC[C@@H]1[C@H](C2)N(CCC(C)=O)CC3 | 2.57 µM | –
4 | COc1ccc2c(c1)[C@]13CCCC[C@@H]1[C@H](C2)N(CCCC#N)CC3 | 87 µM | –
5 | COc1ccc2c(c1)[C@]13CCCC[C@@H]1[C@H](C2)N(CC(N)=O)CC3 | 41.4 µM | –
6 | COc1ccc2c(c1)[C@]13CCCC[C@@H]1[C@H](C2)N(CC1OCCO1)CC3 | 1.95 µM | Activity [2]: Non-toxic; Activity [3]: Non-toxic
7 | COc1ccc2c(c1)[C@]13CCCC[C@@H]1[C@H](C2)N(CC1=NCCN1)CC3 | 6.61 µM | –
8 | COc1ccc2c(c1)[C@]13CCCC[C@@H]1[C@H](C2)N(C)CC3 [DEXTROMETHORPHAN] | 11.1 µM | Activity [5]: Non-toxic; inhibition [6]: Active; Activity [7]: Non-toxic
9 | CCC(=O)CN1CC[C@@]23CCCC[C@@H]2[C@@H]1Cc1ccc(OC)cc13 | 2.5 µM | –
10 | COc1ccc2c(c1)[C@]13CCCC[C@@H]1[C@H](C2)N(CCC#N)CC3 | 176 µM | –
11 | COc1ccc2c(c1)[C@]13CCCC[C@@H]1[C@H](C2)NCC3 | 3.08 µM | –
